Assay results reported in ChEMBL document CHEMBL4385592, “4-Imidazo[2,1-b]thiazole-1,4-DHPs and neuroprotection: preliminary study in hits searching” (Eur J Med Chem, 2019).

Assays:
[1] = target: T1, Voltage-gated L-type calcium channel (Homo sapiens, UniProt Q13936+Q13698+Q01668+O60840); experiment: Inhibition of voltage-dependent L-type calcium channel in human SH-SY5Y cells assessed as protection against glutamate-induced excitotoxicity by measuring recovery of cell viability at 20 uM measured after 24 hrs by alamar blue-based fluorescence method relative to control
[2] = target: T1, Voltage-gated L-type calcium channel; experiment: (§1) Inhibition of voltage-dependent L-type calcium channel in human U373MG cells assessed as protection against oxygen glucose deprivation/reperfusion-induced injury by measuring recovery of cell viability at 1 uM administered at onset of reperfusion period measured after 16 hrs by alamar blue assay relative to control; assay type: cell-based
Method in brief: (§2)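 U-373 MG astrocytoma cells seeded at 30000 cells/ml and grown 24 or 48 h (37 °C/5% CO2). OGD: 24 h at 37 °C in glucose-free DMEM pre-bubbled with 95% N2/5% CO2, in a sealed nitrogen-flushed chamber. Then 16 h reperfusion in normal medium; compounds added at reperfusion, diluted from DMSO stock (DMSO ≤0.1%). Viability by alamarBlue, 4 h at 37 °C, fluorescence ex 530–560/em 590 nm. Expressed as % recovery from injury, mean ± S.E. of ≥3 experiments in sixuplicate.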

[3] = target: T1, Voltage-gated L-type calcium channel; experiment: as §1, with “at 20” for “at 1”; assay type: cell-based; method in brief: as §2
[4] = target: T1, Voltage-gated L-type calcium channel; experiment: Inhibition of voltage-dependent L-type calcium channel in human SH-SY5Y cells assessed as protection against glutamate-induced excitotoxicity by measuring recovery of cell viability at 1 uM measured after 24 hrs by alamar blue-based fluorescence method relative to control
[5] = target: T2, Voltage-gated L-type calcium channel (Rattus norvegicus, UniProt P22002+Q02485+P27732); experiment: as §1, with “Wistar rat brain slices” for “human U373MG cells”, “edema formation” for “cell viability”, “20” for “1”, “90 mins” for “16 hrs by alamar blue assay”; design: scale not given: the % may be the effect or the level left; conditions: 1.5 h
[6] = target: T2, Voltage-gated L-type calcium channel; experiment: as §1, with “Wistar rat brain slices” for “human U373MG cells”, “LDH release” for “cell viability”, “20” for “1”, “90 mins” for “16 hrs”, “spectrophotometric” for “alamar blue”; design: scale not given: the % may be the effect or the level left; conditions: 1.5 h

**Q.** `COC(=O)C1=C(C)NC(C)=C(C(=O)OC)C1c1c(-c2ccc(C(F)(F)F)cc2)nc2sccn12` was tested. Which Activity [1] did it give?
**A.** The Activity was 36.6%.

**Q.** And the Activity [2]?
**A.** Its Activity is under 5%.

**Q.** And the Activity [3]?
**A.** The Activity was under 5%.

**Q.** And the Activity [4]?
**A.** The Activity was 17.5%.

**Q.** `COC(=O)C1=C(C)NC(C)=C(C(=O)OC)C1c1c(-c2ccc(OC(F)(F)F)cc2)nc2sccn12` was tested. Which Activity [1] did it give?
**A.** The Activity was 37.7%.

**Q.** And the Activity [2]?
**A.** Its Activity is 52.3%.

**Q.** And the Activity [3]?
**A.** Its Activity is 54.2%.

**Q.** And the Activity [5]?
**A.** The Activity was 93.8%.

**Q.** What about the Activity [6] of the same compound?
**A.** The Activity was 93.8%.

**Q.** And the Activity [4]?
**A.** The Activity was 37.4%.

**Q.** `CCOC(=O)C1=C(C)NC(C)=C(C(=O)OCC)C1c1c(-c2cc(OC)ccc2OC)nc2sccn12` was tested. Which Activity [1] did it give?
**A.** The Activity was 67.4%.

**Q.** What about the Activity [2] of the same compound?
**A.** The Activity was 36.6%.

**Q.** What about the Activity [3] of the same compound?
**A.** Its Activity is 65.7%.

**Q.** And the Activity [5]?
**A.** The Activity was 75.8%.

**Q.** And the Activity [6]?
**A.** Its Activity is 87%.

**Q.** And the Activity [4]?
**A.** The Activity was 42.8%.

**Q.** `COC(=O)C1=C(C)NC(C)=C(C(=O)OC)C1c1c(-c2ccccc2OC)nc2sccn12` was tested. Which Activity [1] did it give?
**A.** Its Activity is under 5%.

**Q.** What about the Activity [2] of the same compound?
**A.** Its Activity is under 5%.

**Q.** What about the Activity [3] of the same compound?
**A.** The Activity was under 5%.

**Q.** And the Activity [4]?
**A.** The Activity was under 5%.

**Q.** With `COC(=O)C1=C(C)NC(C)=C(C(=O)OC)C1c1c(-c2cc(OC)c([N+](=O)[O-])cc2OC)nc2sccn12` as the compound, how does the Activity [1] read?
**A.** Its Activity is 46.3%.

**Q.** What about the Activity [2] of the same compound?
**A.** Its Activity is under 5%.

**Q.** What about the Activity [3] of the same compound?
**A.** Its Activity is under 5%.

**Q.** And the Activity [4]?
**A.** Its Activity is 31.5%.

**Q.** How did the Activity [1] turn out when `COC(=O)C1=C(C)NC(C)=C(C(=O)OC)C1c1c(-c2cc(OC)ccc2OC)nc2sc(Cl)cn12` was run?
**A.** The Activity was 108.4%.

**Q.** And the Activity [2]?
**A.** Its Activity is 78.8%.

**Q.** And the Activity [3]?
**A.** Its Activity is 99.6%.

**Q.** And the Activity [5]?
**A.** The Activity was 91.8%.

**Q.** What about the Activity [6] of the same compound?
**A.** The Activity was 81.3%.

**Q.** And the Activity [4]?
**A.** The Activity was 42%.

**Q.** How did the Activity [1] turn out when `COC(=O)C1=C(C)NC(C)=C(C(=O)OC)C1c1c(C(F)(F)F)nc2sccn12` was run?
**A.** Its Activity is 84.5%.

**Q.** And the Activity [2]?
**A.** The Activity was 73%.

**Q.** And the Activity [3]?
**A.** Its Activity is 86.7%.

**Q.** What about the Activity [5] of the same compound?
**A.** Its Activity is 105.4%.

**Q.** What about the Activity [6] of the same compound?
**A.** Its Activity is 79.2%.

**Q.** And the Activity [4]?
**A.** The Activity was 44.1%.

**Q.** How did the Activity [1] turn out when `COC(=O)C1=C(C)NC(C)=C(C(=O)OC)C1c1c(C(F)(F)F)nc2sc(C)cn12` was run?
**A.** Its Activity is 44.1%.

**Q.** And the Activity [2]?
**A.** Its Activity is under 5%.

**Q.** And the Activity [3]?
**A.** The Activity was under 5%.

**Q.** What about the Activity [5] of the same compound?
**A.** The Activity was 63.7%.

**Q.** What about the Activity [6] of the same compound?
**A.** The Activity was 100.3%.

**Q.** What about the Activity [4] of the same compound?
**A.** The Activity was 35.4%.

**Q.** Which Activity [1] does the source give for `COC(=O)C1=C(C)NC(C)=C(C(=O)OC)C1c1c(-c2cccc(OC)c2)nc2sccn12` here?
**A.** The Activity was under 5%.

**Q.** What about the Activity [2] of the same compound?
**A.** Its Activity is under 5%.

**Q.** What about the Activity [3] of the same compound?
**A.** Its Activity is under 5%.

**Q.** And the Activity [4]?
**A.** Its Activity is under 5%.

**Q.** Which results are given for `COC(=O)C1=C(C)NC(C)=C(C(=O)OC)C1c1c(-c2ccccc2)nc2scc(C)n12`?
**A.** Activity [1]: 130%; Activity [2]: < 5%; Activity [3]: < 5%; Activity [5]: 82.5%; Activity [6]: 100.65%; Activity [4]: 85.1%

**Q.** With `COC(=O)C1=C(C)NC(C)=C(C(=O)OC)C1c1c(-c2cc(OC)ccc2OC)nc2sccn12` as the compound, how does the Activity [1] read?
**A.** The Activity was 99%.

**Q.** And the Activity [2]?
**A.** The Activity was 82.9%.

**Q.** What about the Activity [3] of the same compound?
**A.** The Activity was 96.7%.

**Q.** And the Activity [5]?
**A.** The Activity was 77.6%.

**Q.** And the Activity [6]?
**A.** Its Activity is 83.9%.

**Q.** What about the Activity [4] of the same compound?
**A.** Its Activity is 51.9%.

**Q.** Which results are given for `COC(=O)C1=C(C)NC(C)=C(C(=O)OC)C1c1c(-c2c(OC)ccc(OC)c2[N+](=O)[O-])nc2sc(Cl)cn12`?
**A.** Activity [1]: 36.8%; Activity [2]: < 5%; Activity [3]: < 5%; Activity [4]: 13.1%
